Measurements published in ChEMBL document CHEMBL4715736, “Identification of anticancer agents based on the thieno[2,3-b]pyridine and 1H-pyrazole molecular scaffolds” (2016).

Tests used:
Type in all cases: functional
NCI-H23 = assay: Growth inhibition of human NCI-H23 cells assessed as cell growth at 0.01 uM incubated for 48 hrs by sulforhodamine B assay relative to control; details: read-out: Activity
M14 [1] = assay: Growth inhibition of human M14 cells assessed as cell growth at 0.01 uM incubated for 48 hrs by sulforhodamine B assay relative to control; details: read-out: Activity
OVCAR-5 = assay: Growth inhibition of human OVCAR-5 cells assessed as cell growth at 0.01 uM incubated for 48 hrs by sulforhodamine B assay relative to control; details: read-out: Activity
MDA-MB-231 [2] = assay: Growth inhibition of human MDA-MB-231 cells assessed as cell growth at 0.01 uM incubated for 48 hrs by sulforhodamine B assay relative to control; details: read-out: Activity
NCI-H226 [3] = assay: Growth inhibition of human NCI-H226 cells assessed as cell growth at 0.1 uM incubated for 48 hrs by sulforhodamine B assay relative to control; details: read-out: Activity
NCI-H522 = assay: Growth inhibition of human NCI-H522 cells assessed as cell growth at 0.1 uM incubated for 48 hrs by sulforhodamine B assay relative to control; details: read-out: Activity
SF-268 = assay: Growth inhibition of human SF-268 cells assessed as cell growth at 0.1 uM incubated for 48 hrs by sulforhodamine B assay relative to control; details: read-out: Activity
NCI/ADR-RES = assay: Growth inhibition of human NCI/ADR-RES cells assessed as cell growth at 0.1 uM incubated for 48 hrs by sulforhodamine B assay relative to control; details: read-out: Activity
RXF 393 [4] = assay: Growth inhibition of human RXF 393 cells assessed as cell growth at 0.1 uM incubated for 48 hrs by sulforhodamine B assay relative to control; details: read-out: Activity
MDA-MB-231 [5] = assay: Growth inhibition of human MDA-MB-231 cells assessed as cell growth at 0.1 uM incubated for 48 hrs by sulforhodamine B assay relative to control; details: read-out: Activity
MDA-MB-468 = assay: Growth inhibition of human MDA-MB-468 cells assessed as cell growth at 0.1 uM incubated for 48 hrs by sulforhodamine B assay relative to control; details: read-out: Activity
NCI-H226 [6] = assay: Growth inhibition of human NCI-H226 cells assessed as cell growth at 1 uM incubated for 48 hrs by sulforhodamine B assay relative to control; details: read-out: Activity
HCT-116 = assay: Growth inhibition of human HCT-116 cells assessed as cell growth at 1 uM incubated for 48 hrs by sulforhodamine B assay relative to control; details: read-out: Activity
ACHN = assay: Growth inhibition of human ACHN cells assessed as cell growth at 1 uM incubated for 48 hrs by sulforhodamine B assay relative to control; details: read-out: Activity
PC-3 [7] = assay: Growth inhibition of human PC-3 cells assessed as cell growth at 1 uM incubated for 48 hrs by sulforhodamine B assay relative to control; details: read-out: Activity
T47D = assay: Growth inhibition of human T47D cells assessed as cell growth at 1 uM incubated for 48 hrs by sulforhodamine B assay relative to control; details: read-out: Activity
RPMI-8226 = assay: Growth inhibition of human RPMI-8226 cells assessed as cell growth at 100 uM incubated for 48 hrs by sulforhodamine B assay relative to control; details: read-out: Activity
SR = assay: Growth inhibition of human SR cells assessed as cell growth at 100 uM incubated for 48 hrs by sulforhodamine B assay relative to control; details: read-out: Activity
HCT-15 = assay: Growth inhibition of human HCT-15 cells assessed as cell growth at 100 uM incubated for 48 hrs by sulforhodamine B assay relative to control; details: read-out: Activity
SNB-19 = assay: Growth inhibition of human SNB-19 cells assessed as cell growth at 100 uM incubated for 48 hrs by sulforhodamine B assay relative to control; details: read-out: Activity
UACC-257 = assay: Growth inhibition of human UACC-257 cells assessed as cell growth at 100 uM incubated for 48 hrs by sulforhodamine B assay relative to control; details: read-out: Activity
UACC-62 [8] = assay: Growth inhibition of human UACC-62 cells assessed as cell growth at 100 uM incubated for 48 hrs by sulforhodamine B assay relative to control; details: read-out: Activity
CAKI-1 = assay: Growth inhibition of human CAKI-1 cells assessed as cell growth at 100 uM incubated for 48 hrs by sulforhodamine B assay relative to control; details: read-out: Activity
In short: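 NCI Developmental Therapeutics Program NCI60 panel. Compounds that were active in the 10 µM one-dose screen went on to dose–response testing. Growth at each concentration is expressed relative to untreated control (100%). GI50 (concentration giving 50% of maximal inhibition of proliferation) and TGI (concentration giving total growth inhibition) were derived from the curves.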

RXF 393 [9] = assay: Growth inhibition of human RXF 393 cells assessed as cell growth at 100 uM incubated for 48 hrs by sulforhodamine B assay relative to control; details: read-out: Activity
PC-3 [10] = assay: Growth inhibition of human PC-3 cells assessed as cell growth at 100 uM incubated for 48 hrs by sulforhodamine B assay relative to control; details: read-out: Activity
MCF7 = assay: Growth inhibition of human MCF7 cells assessed as cell growth at 100 uM incubated for 48 hrs by sulforhodamine B assay relative to control; details: read-out: Activity
K562 = assay: Growth inhibition of human K562 cells incubated for 48 hrs by sulforhodamine B assay
In short: (§1)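 NCI60 panel at the NCI Developmental Therapeutics Program. Only compounds active in the 10 µM screen went to dose-response testing. GI50, the concentration giving 50% of maximal inhibition of proliferation, and TGI, the concentration giving total growth inhibition, were derived from the dose-response curves.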

HOP-62 = assay: Growth inhibition of human HOP-62 cells incubated for 48 hrs by sulforhodamine B assay; in short: as §1
NCI-H460 = assay: Growth inhibition of human NCI-H460 cells incubated for 48 hrs by sulforhodamine B assay; in short: as §1
M14 [11] = assay: Growth inhibition of human M14 cells incubated for 48 hrs by sulforhodamine B assay; in short: as §1
MDA-MB-435 = assay: Growth inhibition of human MDA-MB-435 cells incubated for 48 hrs by sulforhodamine B assay; in short: as §1
SK-MEL-5 = assay: Growth inhibition of human SK-MEL-5 cells incubated for 48 hrs by sulforhodamine B assay
In short: (§2)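 NCI DTP 60-line human tumour panel. Dose-response curves were run only for ligands active in the initial 10 µM screen. GI50 (concentration giving 50% of maximal inhibition of proliferation) and TGI (concentration giving total growth inhibition) were derived from these curves.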

UACC-62 [12] = assay: Growth inhibition of human UACC-62 cells incubated for 48 hrs by sulforhodamine B assay; in short: as §2
OVCAR-4 = assay: Growth inhibition of human OVCAR-4 cells incubated for 48 hrs by sulforhodamine B assay; in short: as §2
[13] = read-out: LC50 (the source's name)

Structure (SMILES): Nc1c(C(=O)Nc2ccccc2)sc2nc3c(cc12)CN(Cc1ccccc1)CC3
- growth at 0.01 µM (NCI-H23): 97%
- growth at 0.01 µM (M14 [1]): 98%
- growth at 0.01 µM (OVCAR-5): 99%
- growth at 0.01 µM (MDA-MB-231 [2]): 101%
- growth at 0.1 µM (NCI-H226 [3]): 96%
- growth at 0.1 µM (NCI-H522): 87%
- growth at 0.1 µM (SF-268): 99%
- growth at 0.1 µM (NCI/ADR-RES): 101%
- growth at 0.1 µM (RXF 393 [4]): 94%
- growth at 0.1 µM (MDA-MB-231 [5]): 100%
- growth at 0.1 µM (MDA-MB-468): 98%
- growth at 1 µM (NCI-H226 [6]): 92%
- growth at 1 µM (HCT-116): 86%
- growth at 1 µM (ACHN): 87%
- growth at 1 µM (PC-3 [7]): 89%
- growth at 1 µM (T47D): 83%
- growth at 100 µM (RPMI-8226): 42%
- growth at 100 µM (SR): 19%
- growth at 100 µM (HCT-15): 25%
- growth at 100 µM (SNB-19): 25%
- growth at 100 µM (UACC-257): 44%
- growth at 100 µM (UACC-62 [8]): 6%
- growth at 100 µM (CAKI-1): 36%
- growth at 100 µM (RXF 393 [9]): -5%
- growth at 100 µM (PC-3 [10]): 23%
- growth at 100 µM (MCF7): 14%
- GI50 (K562): 9.1 µM
- LC50 (concentration killing 50% of cells) (K562): > 100 µM
- TGI (K562): > 100 µM
- GI50 (HOP-62): 4.11 µM
- LC50 (HOP-62): > 100 µM
- TGI (HOP-62): 33.3 µM
- GI50 (NCI-H460): 7.51 µM
- LC50 (NCI-H460): > 100 µM
- TGI (NCI-H460): > 100 µM
- GI50 (M14 [11]): 30.8 µM
- LC50 (concentration killing 50% of cells) (M14 [11]): > 100 µM
- TGI (M14 [11]): > 100 µM
- GI50 (MDA-MB-435): 3.43 µM
- TGI (MDA-MB-435): 71.6 µM
- CC50 (MDA-MB-435; [13]): > 100 µM
- GI50 (SK-MEL-5): 9.58 µM
- LC50 (SK-MEL-5): > 100 µM
- TGI (SK-MEL-5): > 100 µM
- GI50 (UACC-62 [12]): 13.9 µM
- LC50 (UACC-62 [12]): > 100 µM
- TGI (UACC-62 [12]): > 100 µM
- GI50 (OVCAR-4): 1.97 µM
- TGI (OVCAR-4): 23.1 µM
- CC50 (OVCAR-4; [13]): > 100 µM
